# B1: CD154: natural CD40-ligand, whole protein (protein, UniProt P27548 112-260, looked up)
# CD40 ligand, soluble form: MQRGDEDPQIAAHVVSEANSNAASVLQWAKKGYYTMKSNLVMLENGKQLTVKREGLYYVYTQVTFCSNREPSSQRPFIVGLWLKPSSGSERILLKAANTHSSSQLCEQQSVHLGGVFELQAGASVFVNVTEASQVIHRVGFSSFGLLKL
# Tests used:
# CD154 = assay: Flow cytometry, surface expression of CD154 after Mn2+ activation; assay type: cell-based, mouse (NOD, BALB/c); conditions: PBMC and spleen, Mn2+ 30 min
# CD40 = assay: Flow cytometry, surface expression of CD40 after Mn2+ activation; assay type: cell-based, mouse (NOD, BALB/c)
# How it was run: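 Flow cytometry on unfractionated PBMC from NOD and BALB/c mice ± Mn2+ activation, stained for CD4, CD40, CD18, CD11a and CD11b with isotype controls (1 to 3 × 10^5 cells). CD40 assessed in CD4hi, CD4lo (Th40) and CD4-negative subsets of the lymphocyte gate, read as overall mean fluorescence intensity. Two-tailed t test.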
# CD69 = assay: Flow cytometry, surface expression of CD69 after Mn2+ activation; assay type: cell-based, mouse (NOD, BALB/c); conditions: PBMC and spleen, Mn2+ 30 min
# CD18 [1] = assay: Flow cytometry, surface expression of CD18 after Mn2+ activation; assay type: cell-based, mouse (NOD, BALB/c)
# How it was run: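 Density-medium-purified PBMC from NOD and BALB/c mice, unactivated or Mn2+-activated, stained for CD4, CD40, CD18, CD11a and CD11b against isotype controls; 1 to 3 × 10^5 cells per stain. Lymphocytes gated as CD4hi, CD4lo (Th40) or CD4-negative, then CD18hi and CD18lo populations scored. One-way ANOVA with Tukey's multiple comparisons test.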
# CD11b [2] = assay: Flow cytometry, surface expression of CD11b after Mn2+ activation; assay type: cell-based, mouse (NOD, BALB/c)
# How it was run: (§1)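 NOD and BALB/c PBMC, isolated over density medium and used without further purification, were stained with or without Mn2+ activation for CD4, CD40, CD18, CD11a and CD11b, with isotype controls (1 to 3 × 10^5 cells per stain). Flow cytometry, lymphocyte gate split into CD4hi (conventional CD4), CD4lo (Th40) and CD4-negative cells. CD11a or CD11b surface expression compared ± Mn2+.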
# CD11a [3] = assay: Flow cytometry, surface expression of CD11a after Mn2+ activation; assay type: cell-based, mouse (NOD, BALB/c)
# How it was run: as §1
# CD25 = assay: Flow cytometry, surface expression of CD25 after Mn2+ activation; assay type: cell-based, mouse (NOD, BALB/c); conditions: PBMC and spleen, Mn2+ 30 min
# [4] = molecular target: FITC-conjugated mouse KGYY15 (mouse); assay: flow cytometry on cells
# CD18 [5] = assay: Control immunoprecipitation; assay type: binding, mouse (NOD); conditions: NOD cell lysates; OVA-pep IP, control for KGYY15
# CD11a [6] = assay: Control immunoprecipitation; assay type: binding, mouse (NOD); conditions: NOD cell lysates; OVA-pep IP, control for KGYY15
# CD11b [7] = assay: Control immunoprecipitation; assay type: binding, mouse (NOD); conditions: NOD cell lysates; OVA-pep IP, control for KGYY15
# [8] = test system: integrin α5β1 (CD49e/CD29); conditions: cited from earlier work
# integrin αIIbβ3 = conditions: cited from earlier work
# [9] = test system: integrin αMβ2 (CD11b/CD18); conditions: cited from earlier work
# [10] = PBMC conventional CD4 T cells, both strains
# [11] = PBMC, BALB/c Th40, NOD Th40 and CD4-negative cells
# [12] = spleen cells, two mouse strains
# [13] = PBMC, any cell type, either strain
molecule,measurement,setting,value
"[Mn+2] [Mn^2+, manganese divalent ions]",surface expression of CD154,CD154,None of the three molecules was affected
same,surface expression of CD40,CD40; [10],did not change surface expression of CD40 or CD18
same,percentage of cells expressing CD40 on surface,"CD40; PBMC, NOD and BALB/c",did not increase the percentage of cells expressing CD40
same,intensity of CD40 surface expression,CD40; [11],significantly elevated
same,surface expression of CD40,CD40; [12],did not reveal any change
same,surface expression of CD69,CD69,None of the three molecules was affected
same,surface expression of CD18,CD18 [1]; [10],did not change surface expression of CD40 or CD18
same,CD18hi population,CD18 [1]; [11],decrease in the CD18^hi population
same,CD18lo population,CD18 [1]; [11],corresponding increase in the CD18^lo population
same,surface expression of CD18,CD18 [1]; [12],did not reveal any change
same,surface expression of CD11b,CD11b [2]; [13],no change
same,surface expression of CD11b,CD11b [2]; [12],did not reveal any change
same,surface expression of CD11a,CD11a [3]; [13],no change
same,surface expression of CD11a,CD11a [3]; [12],did not reveal any change
same,surface expression of CD25,CD25,None of the three molecules was affected
recombinant CD11b/CD18 (R&D Systems cat# 4047-AM-050) (from UniProt P11215 17-1104; P05107 23-700) (complex),percent reduction of KGYY15-FITC staining of NAMALWA cells,[4],22.7%
"OVA-peptide: unrelated peptide, the 17-amino-acid OVA (323–339) peptide, control for KGYY15 (KISQAVHAAHAEINEAG; UniProt P01012 323-339, looked up, fragment)",immunoprecipitation of CD18 (control),CD18 [5],"No CD11a, CD11b, or CD18 was immunoprecipitated"
same,immunoprecipitation of CD11a (control),CD11a [6],"No CD11a, CD11b, or CD18 was immunoprecipitated"
same,immunoprecipitation of CD11b (control),CD11b [7],"No CD11a, CD11b, or CD18 was immunoprecipitated"
recombinant CD11a/CD18 (R&D Systems cat# 3868-AV-050) (from UniProt P20701 26-1090; P05107 23-700) (complex),percent reduction of KGYY15-FITC staining of NAMALWA cells,[4],29.4%
B1,binding to integrin,[8],binds
same,binding to integrin,integrin αIIbβ3,binds
same,binding to integrin,[9],binds
